# Reference: ChEMBL document CHEMBL4715925, “Sulfamoylbenzamide-based Capsid Assembly Modulators for Selective Inhibition of Hepatitis B Viral Replication” (ACS Med Chem Lett, 2021)
# The source made the active and inactive calls. The rule behind the calls is not given here.
# Columns and labels:
# [1] = Selectivity index, ratio of CC50 for human […] cells to EC50 for Hepatitis B virus; assay type: toxicity; conditions: read-out: Ratio CC50/EC50
# [2] = Cytotoxicity against human HepG2 2.2.15 cells assessed as reduction in cell viability incubated for 5 days by MTT assay; assay type: cell-based; conditions: time 5 day
# Summary of the method: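 HepG2.2.15 cells were incubated with compound, then cell viability was measured. Mean ± SD of three independent experiments.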
# Hepatitis B virus [3] = test: Antiviral activity against Hepatitis B genotype D virus infected in HepG2 2.2.15 cells assessed as inhibition of viral DNA incubated for 5 days by qPCR analysis; assay type: functional, cell-based; conditions: HepG2 2.2.15, 120 h
# Summary of the method: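 HepG2.2.15 cells were incubated with compound for 5 days. HBV DNA was then purified from the culture supernatant and quantified by real-time PCR.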
# [4] = AUClast in Sprague-Dawley rat at 5 mg/kg, iv by LC-MS/MS analysis; assay type: ADME, organism-based; set-up: route intravenous, time 0 - last, dose 5 mg/kg; conditions: in vivo
# Summary of the method: (§1)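 Male SD rats, 5 mg/kg given i.v. or p.o.; plasma concentration–time courses followed. Parameters: Tmax, Cmax, terminal T1/2, AUClast, AUC to infinity, total plasma clearance, Vss, oral bioavailability (Ft). Values are mean ± SD of at least three independent experiments.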
# [5] = Oral bioavailability in Sprague-Dawley rat at 5 mg/kg by LC-MS/MS analysis; assay type: ADME, organism-based; conditions: in vivo; summary of the method: as §1
# Hepatitis B virus [6] = test: Induction of recombinant Hepatitis B virus HBc (1-149)-His protein self-assembly expressed in Escherichia coli BL21 (DE3) assessed as long rod-shaped particles at 30 uM after 3 to 5 days of incubation by TEM analysis relative to control; conditions: filed as modulator, time 3-5 day
# [7] = Half life in Sprague-Dawley rat at 5 mg/kg, iv by LC-MS/MS analysis; assay type: ADME, organism-based; conditions: in vivo; summary of the method: as §1
# [8] = AUClast in Sprague-Dawley rat at 5 mg/kg, po by LC-MS/MS analysis; assay type: ADME, organism-based; set-up: time 0 - last, route oral, dose 5 mg/kg; conditions: in vivo; summary of the method: as §1
# [9] = Stability in rat plasma assessed as compound remaining at 5 uM incubated for 4 hrs by LC-MS/MS analysis; assay type: ADME, cell-free; conditions: read-out: Stabilty
# Summary of the method: (§2)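 Incubated in rat or human plasma at 37 °C for 4 h; result is % compound remaining. n = 3, mean ± SD.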
# [10] = Clearance in Sprague-Dawley rat at 5 mg/kg, iv by LC-MS/MS analysis; assay type: ADME, organism-based; conditions: in vivo; summary of the method: as §1
# [11] = Metabolic stability in rat liver microsomes assessed as half life at 1 uM incubated for 30 mins by LC-MS/MS analysis; assay type: ADME, Microsome
# Summary of the method: (§3)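 Phase-I stability in rat or human liver microsomes, given as % remaining after 30 min, with half-life also derived. n = 3, mean ± SD.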
# [12] = Metabolic stability in rat liver microsomes assessed as compound remaining at 1 uM incubated for 30 mins by LC-MS/MS analysis; assay type: ADME, Microsome; conditions: read-out: Stabilty; summary of the method: as §3
# [13] = Metabolic stability in human liver microsomes assessed as compound remaining at 1 uM incubated for 30 mins by LC-MS/MS analysis; assay type: ADME, Microsome; conditions: read-out: Stabilty; summary of the method: as §3
# [14] = AUC (0 to infinity) in Sprague-Dawley rat at 5 mg/kg, iv by LC-MS/MS analysis; assay type: ADME, organism-based; set-up: time infinity, route intravenous, dose 5 mg/kg; conditions: in vivo; summary of the method: as §1
# [15] = molecular target: Voltage-gated inwardly rectifying potassium channel KCNH2 (Homo sapiens, UniProt Q12809); test: Inhibition of human ERG by fluorescence polarization assay
# Sequence of Voltage-gated inwardly rectifying potassium channel KCNH2 (Q12809 whole entry): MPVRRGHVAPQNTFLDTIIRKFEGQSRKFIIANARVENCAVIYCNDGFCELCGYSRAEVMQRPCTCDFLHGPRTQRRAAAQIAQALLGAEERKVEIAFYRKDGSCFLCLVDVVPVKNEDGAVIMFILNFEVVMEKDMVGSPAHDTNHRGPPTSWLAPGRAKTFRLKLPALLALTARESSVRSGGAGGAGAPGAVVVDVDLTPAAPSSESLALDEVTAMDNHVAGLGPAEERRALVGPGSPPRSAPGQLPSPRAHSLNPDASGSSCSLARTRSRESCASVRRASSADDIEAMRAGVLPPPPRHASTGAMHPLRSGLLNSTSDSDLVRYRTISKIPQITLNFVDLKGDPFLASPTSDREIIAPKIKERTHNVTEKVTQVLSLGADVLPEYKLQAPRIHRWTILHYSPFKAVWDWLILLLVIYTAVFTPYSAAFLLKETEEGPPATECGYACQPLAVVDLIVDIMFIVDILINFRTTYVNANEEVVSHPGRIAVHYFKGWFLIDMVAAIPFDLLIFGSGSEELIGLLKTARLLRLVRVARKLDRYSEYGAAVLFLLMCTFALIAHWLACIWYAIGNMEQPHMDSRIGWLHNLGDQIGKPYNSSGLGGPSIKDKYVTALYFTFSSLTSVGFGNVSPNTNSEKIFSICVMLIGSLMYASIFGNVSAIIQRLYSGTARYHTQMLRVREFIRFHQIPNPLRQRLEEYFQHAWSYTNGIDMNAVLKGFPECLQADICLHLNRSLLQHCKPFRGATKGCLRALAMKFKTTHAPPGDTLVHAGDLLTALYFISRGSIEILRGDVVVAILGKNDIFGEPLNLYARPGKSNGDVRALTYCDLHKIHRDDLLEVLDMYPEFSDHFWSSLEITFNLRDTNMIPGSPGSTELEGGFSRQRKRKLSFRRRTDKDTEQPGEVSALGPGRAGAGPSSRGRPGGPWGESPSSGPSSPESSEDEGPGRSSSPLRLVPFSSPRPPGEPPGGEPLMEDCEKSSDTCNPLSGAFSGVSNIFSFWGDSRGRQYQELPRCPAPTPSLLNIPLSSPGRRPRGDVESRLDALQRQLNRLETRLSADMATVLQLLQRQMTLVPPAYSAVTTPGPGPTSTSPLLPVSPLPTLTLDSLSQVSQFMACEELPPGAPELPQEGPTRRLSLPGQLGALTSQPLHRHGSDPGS
# [16] = Protein binding in rat plasma at 5 uM incubated for 4 hrs by LC-MS/MS analysis; assay type: ADME, cell-free; conditions: read-out: PPB (converted)
# Cytochrome P450 3A4 = Cytochrome P450 3A4 (Homo sapiens, UniProt P08684); test: Inhibition of human liver microsome CYP3A4 using […] as substrate incubated for 20 mins by LC-MS/MS with HPLC analysis; assay type: ADME, microsomes
# Sequence of Cytochrome P450 3A4 (P08684 whole entry): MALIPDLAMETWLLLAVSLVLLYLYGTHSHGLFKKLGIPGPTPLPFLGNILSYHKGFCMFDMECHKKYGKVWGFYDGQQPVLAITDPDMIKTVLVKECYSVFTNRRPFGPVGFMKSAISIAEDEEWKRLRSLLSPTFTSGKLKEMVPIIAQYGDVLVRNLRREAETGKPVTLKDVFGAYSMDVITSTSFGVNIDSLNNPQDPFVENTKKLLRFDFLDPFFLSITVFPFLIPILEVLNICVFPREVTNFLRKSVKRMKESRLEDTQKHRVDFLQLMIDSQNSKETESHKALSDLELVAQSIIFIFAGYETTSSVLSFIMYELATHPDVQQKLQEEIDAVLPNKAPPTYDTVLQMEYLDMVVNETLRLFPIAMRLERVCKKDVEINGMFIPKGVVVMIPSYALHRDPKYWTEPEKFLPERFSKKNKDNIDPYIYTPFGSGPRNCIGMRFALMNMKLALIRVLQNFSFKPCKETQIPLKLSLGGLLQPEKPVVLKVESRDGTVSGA
# Summary of the method: (§4)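 Cocktail-substrate assay in human liver microsomes; IC50 reported for CYP1A2, 2C9, 2C19, 2D6 and 3A4. n = 3, mean ± SD.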
# [17] = Protein binding in human plasma at 5 uM incubated for 4 hrs by LC-MS/MS analysis; assay type: ADME, cell-free; conditions: read-out: PPB (converted)
# [18] = Tmax in Sprague-Dawley rat at 5 mg/kg, po by LC-MS/MS analysis; assay type: ADME, organism-based; conditions: in vivo; summary of the method: as §1
# Hepatitis B virus [19] = test: Induction of recombinant Hepatitis B virus HBc (1-149)-His protein self-assembly expressed in Escherichia coli BL21 (DE3) assessed as short rod-shaped particles at 30 uM after 12 hrs of incubation by TEM analysis relative to control; conditions: filed as modulator
# Cytochrome P450 2C9 = Cytochrome P450 2C9 (Homo sapiens, UniProt P11712); test: Inhibition of human liver microsome CYP2C9 using tolbutamide as substrate incubated for 20 mins by LC-MS/MS with HPLC analysis; assay type: ADME, microsomes; summary of the method: as §4
# Sequence of Cytochrome P450 2C9 (P11712 whole entry): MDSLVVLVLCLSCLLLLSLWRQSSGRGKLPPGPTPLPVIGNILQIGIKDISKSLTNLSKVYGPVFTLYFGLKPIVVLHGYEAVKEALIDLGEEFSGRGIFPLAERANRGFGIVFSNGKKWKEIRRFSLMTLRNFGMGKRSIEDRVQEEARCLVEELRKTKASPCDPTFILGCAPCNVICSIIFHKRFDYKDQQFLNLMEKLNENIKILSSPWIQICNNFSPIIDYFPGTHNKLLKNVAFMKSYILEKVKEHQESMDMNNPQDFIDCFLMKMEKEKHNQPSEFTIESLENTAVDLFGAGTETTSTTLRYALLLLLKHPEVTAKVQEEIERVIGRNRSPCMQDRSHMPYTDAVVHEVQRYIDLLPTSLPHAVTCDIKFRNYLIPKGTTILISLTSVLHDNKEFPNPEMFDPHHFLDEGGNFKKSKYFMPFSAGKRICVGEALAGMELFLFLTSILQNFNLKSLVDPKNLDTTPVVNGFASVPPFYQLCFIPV
# Cytochrome P450 2D6 = Cytochrome P450 2D6 (Homo sapiens, UniProt P10635); test: Inhibition of human liver microsome CYP2D6 using dextromethorphan as substrate incubated for 20 mins by LC-MS/MS with HPLC analysis; assay type: ADME, microsomes; summary of the method: as §4
# Sequence of Cytochrome P450 2D6 (P10635 whole entry): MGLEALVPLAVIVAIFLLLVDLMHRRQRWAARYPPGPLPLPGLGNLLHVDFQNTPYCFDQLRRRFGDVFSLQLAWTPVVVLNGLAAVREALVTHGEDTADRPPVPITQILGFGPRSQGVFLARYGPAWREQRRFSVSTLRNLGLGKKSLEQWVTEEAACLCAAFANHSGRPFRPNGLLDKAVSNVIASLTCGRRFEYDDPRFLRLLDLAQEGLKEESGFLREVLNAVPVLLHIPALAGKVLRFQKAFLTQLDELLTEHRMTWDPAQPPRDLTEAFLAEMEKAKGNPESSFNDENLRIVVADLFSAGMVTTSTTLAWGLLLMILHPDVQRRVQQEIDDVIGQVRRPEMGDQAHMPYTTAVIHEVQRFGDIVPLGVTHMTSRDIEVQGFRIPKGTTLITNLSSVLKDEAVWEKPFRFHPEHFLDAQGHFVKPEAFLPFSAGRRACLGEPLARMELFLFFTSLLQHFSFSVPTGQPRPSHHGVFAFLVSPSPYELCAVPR
# [20] = Half life in Sprague-Dawley rat at 5 mg/kg, po by LC-MS/MS analysis; assay type: ADME, organism-based; conditions: in vivo; summary of the method: as §1
# [21] = Metabolic stability in human liver microsomes assessed as half life at 1 uM incubated for 30 mins by LC-MS/MS analysis; assay type: ADME, Microsome; summary of the method: as §3
# Hepatitis B virus [22] = test: Induction of recombinant Hepatitis B virus HBc (1-149)-His protein self-assembly expressed in Escherichia coli BL21 (DE3) assessed as longer tubular shaped particles at 30 uM after 3 to 5 days of incubation by TEM analysis relative to control; conditions: filed as modulator, time 3-5 day
# Cytochrome P450 1A2 = molecular target: T1, Cytochrome P450 1A2 (Homo sapiens, UniProt P05177); test: Inhibition of human liver microsome CYP1A2 using phenacetin as substrate incubated for 20 mins by LC-MS/MS with HPLC analysis; assay type: ADME, microsomes; summary of the method: as §4
# T1 sequence (P05177 whole entry): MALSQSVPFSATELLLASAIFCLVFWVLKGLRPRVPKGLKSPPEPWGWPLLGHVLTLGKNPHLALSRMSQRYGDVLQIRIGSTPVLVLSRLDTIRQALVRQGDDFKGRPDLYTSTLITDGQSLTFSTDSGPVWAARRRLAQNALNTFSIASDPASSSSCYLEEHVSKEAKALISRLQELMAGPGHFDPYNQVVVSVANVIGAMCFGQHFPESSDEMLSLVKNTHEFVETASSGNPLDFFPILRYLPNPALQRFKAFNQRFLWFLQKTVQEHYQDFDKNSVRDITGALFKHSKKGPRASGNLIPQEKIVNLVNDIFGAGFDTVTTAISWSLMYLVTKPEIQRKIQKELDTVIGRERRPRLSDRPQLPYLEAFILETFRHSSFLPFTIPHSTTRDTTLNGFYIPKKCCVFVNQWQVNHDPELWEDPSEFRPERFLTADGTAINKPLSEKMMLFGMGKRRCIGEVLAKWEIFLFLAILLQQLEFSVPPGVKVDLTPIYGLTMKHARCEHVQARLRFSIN
# [23] = AUC (0 to infinity) in Sprague-Dawley rat at 5 mg/kg, po by LC-MS/MS analysis; assay type: ADME, organism-based; set-up: time infinity, route oral, dose 5 mg/kg; conditions: in vivo; summary of the method: as §1
# [24] = Cmax in Sprague-Dawley rat at 5 mg/kg, po by LC-MS/MS analysis; assay type: ADME, organism-based; set-up: route oral, dose 5 mg/kg; conditions: in vivo; summary of the method: as §1
# [25] = Stability in human plasma assessed as compound remaining at 5 uM incubated for 4 hrs by LC-MS/MS analysis; assay type: ADME, cell-free; conditions: read-out: Stabilty; summary of the method: as §2
# [26] = Volume of distribution at steady state in Sprague-Dawley rat at 5 mg/kg, iv by LC-MS/MS analysis; assay type: ADME, organism-based; conditions: in vivo, read-out: Vdss; summary of the method: as §1
# Cytochrome P450 2C19 = Cytochrome P450 2C19 (Homo sapiens, UniProt P33261); test: Inhibition of human liver microsome CYP2C19 using S-mephenytoin as substrate incubated for 20 mins by LC-MS/MS with HPLC analysis; assay type: ADME, microsomes; summary of the method: as §4
# Sequence of Cytochrome P450 2C19 (P33261 whole entry): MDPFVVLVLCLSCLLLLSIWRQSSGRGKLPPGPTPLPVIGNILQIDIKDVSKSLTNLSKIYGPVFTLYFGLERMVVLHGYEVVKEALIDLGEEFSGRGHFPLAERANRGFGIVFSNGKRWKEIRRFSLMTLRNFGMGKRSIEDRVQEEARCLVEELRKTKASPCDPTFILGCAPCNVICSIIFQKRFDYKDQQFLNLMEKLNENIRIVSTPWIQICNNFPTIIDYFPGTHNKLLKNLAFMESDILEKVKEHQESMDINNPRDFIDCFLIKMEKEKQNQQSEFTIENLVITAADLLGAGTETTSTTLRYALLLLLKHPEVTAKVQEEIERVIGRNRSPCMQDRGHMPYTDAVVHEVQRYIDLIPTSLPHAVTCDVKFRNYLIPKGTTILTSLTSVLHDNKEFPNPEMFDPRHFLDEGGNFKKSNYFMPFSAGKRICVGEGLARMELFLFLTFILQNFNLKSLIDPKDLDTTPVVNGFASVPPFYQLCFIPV
# Hepatitis B virus [27] = test: Induction of recombinant Hepatitis B virus HBc (1-149)-His protein self-assembly expressed in Escherichia coli BL21 (DE3) at 30 uM by TEM analysis relative to control; conditions: filed as modulator, time 3-5 day, TDE = time-dependent effect
# Hepatitis B virus [28] = test: Induction of recombinant Hepatitis B virus HBc (1-149)-His protein self-assembly expressed in Escherichia coli BL21 (DE3) assessed as spherical shaped particles at 30 uM after 12 hrs of incubation by TEM analysis relative to control; conditions: filed as modulator
smiles,measurement,setting,value
Nc1cc(F)c(S(=O)(=O)N2CCC(O)CC2)cc1C(=O)Nc1ccc(Cl)c(Cl)c1,selectivity ratio,[1],9.9
same,CC50 at 120 h,[2],20.4 µM
same,EC50,Hepatitis B virus [3],2.07 µM
Nc1cc(F)c(S(=O)(=O)N2CCC(O)CC2)cc1C(=O)Nc1ccc(F)c(C(F)(F)F)c1,selectivity ratio,[1],21.7
same,CC50 at 120 h,[2],47.3 µM
same,EC50,Hepatitis B virus [3],2.18 µM
Nc1cc(F)c(S(=O)(=O)N2CCC(O)CC2)cc1C(=O)Nc1ccc(Cl)c(C(F)(F)F)c1,CC50 at 120 h,[2],17.8 µM
same,EC50,Hepatitis B virus [3],> 3.3 µM
N#Cc1cc(NC(=O)c2cc(S(=O)(=O)N3CCC(O)CC3)c(F)cc2N)ccc1Cl,CC50 at 120 h,[2],> 900 µM
same,EC50,Hepatitis B virus [3],> 3.3 µM
Nc1cc(F)c(S(=O)(=O)N2CCC(O)CC2)cc1C(=O)Nc1cc(F)c(F)c(F)c1,selectivity ratio,[1],73
same,CC50 at 120 h,[2],19.7 µM
same,EC50,Hepatitis B virus [3],0.27 µM
Nc1cc(F)c(S(=O)(=O)N2CCC(O)CC2)cc1C(=O)Nc1ccc(F)c(F)c1,selectivity ratio,[1],53.3
same,AUC(0-t),[4],2.45 µg·h/mL
same,bioavailability,[5],84.2%
same,Activity,Hepatitis B virus [6],Active
same,half-life,[7],1.22 h
same,AUC(0-t),[8],2.08 µg·h/mL
same,"remaining at 4 h, 5 µM",[9],84.6%
same,CC50 at 120 h,[2],16 µM
same,clearance,[10],2.05 L/h/kg
same,half-life at 1 µM,[11],0.867 h
same,"remaining at 0.5 h, 1 µM",[12],67.9%
same,"remaining at 0.5 h, 1 µM",[13],68.1%
same,AUC(0-inf),[14],2.5 µg·h/mL
same,IC50,[15],50 µM
same,"fraction unbound at 4 h, 5 µM",[16],0.073
same,IC50,Cytochrome P450 3A4,41 µM
same,"fraction unbound at 4 h, 5 µM",[17],0.035
same,Tmax,[18],1.67 h
same,Activity,Hepatitis B virus [19],Active
same,IC50,Cytochrome P450 2C9,25 µM
same,IC50,Cytochrome P450 2D6,29.3 µM
same,half-life,[20],3.84 h
same,half-life at 1 µM,[21],1.24 h
same,Activity,Hepatitis B virus [22],Active
same,IC50,Cytochrome P450 1A2,> 100 µM
same,AUC(0-inf),[23],2.1 µg·h/mL
same,Cmax,[24],0.48 µg/mL
same,EC50,Hepatitis B virus [3],0.3 µM
same,"remaining at 4 h, 5 µM",[25],93.6%
same,Vd,[26],2.88 L/kg
same,IC50,Cytochrome P450 2C19,18.3 µM
same,inhibition,Hepatitis B virus [27],Tde
same,Activity,Hepatitis B virus [28],Active
Nc1cc(F)c(S(=O)(=O)N2CCC(O)CC2)cc1C(=O)Nc1ccc(C(F)(F)F)c(F)c1,CC50 at 120 h,[2],5.9 µM
same,EC50,Hepatitis B virus [3],> 3.3 µM
Nc1cc(F)c(S(=O)(=O)N2CCC(O)CC2)cc1C(=O)Nc1ccc(F)cc1,selectivity ratio,[1],80.4
same,CC50 at 120 h,[2],45.8 µM
same,EC50,Hepatitis B virus [3],0.57 µM
